Assays:
[1] = Stability of the compound in human K562 cell lysates in lysis buffer assessed as parent compound remaining measured after 4 hrs; type: ADME, subcellular; conditions: k562, 4 h
Method in brief: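 Compound incubated 4 h in K562 cell extract, 5 mg/mL in lysis buffer; percent parent remaining determined (n=2).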

[2] = Stability of the compound in 50% plasma (unknown origin) in PBS assessed as parent compound remaining measured after 24 hrs; type: ADME, cell-free; conditions: unidentified
Method in brief: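 Compound incubated 24 h in 50% plasma diluted in phosphate-buffered saline; percent parent remaining determined (n=2).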

[3] = tested on: K562; test: Cytotoxicity against human K562 cells assessed as inhibition of cell growth incubated for 72 hrs; type: functional, cell-based; conditions: K562, 72 h
[4] = Induction of interferon gamma production in human Vgamma9Vdelta2 T cells pretreated with K562 cells followed by compound washout and cocultured with Vgamma9Vdelta2 T cells and measured after 240 mins by ELISA; type: functional, cell-based; conditions: Vgamma9Vdelta2 T cell
Method in brief: (§1)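 K562 cells loaded with compound over a dose range for 15, 60 or 240 min, washed, then co-cultured with human Vγ9Vδ2 T cells.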

[5] = Induction of interferon gamma production in human Vgamma9Vdelta2 T cells pretreated with K562 cells followed by compound washout and cocultured with Vgamma9Vdelta2 T cells and measured after 15 mins by ELISA; type: functional, cell-based; conditions: Vgamma9Vdelta2 T cell; method in brief: as §1
[6] = Induction of interferon gamma production in human Vgamma9Vdelta2 T cells pretreated with K562 cells followed by compound washout and cocultured with Vgamma9Vdelta2 T cells and measured after 60 mins by ELISA; type: functional, cell-based; conditions: Vgamma9Vdelta2 T cell; method in brief: as §1
[7] = Induction of Vgamma9Vdelta2 T cell proliferation in human peripheral blood; type: functional, cell-based

COC(=O)[C@@H](NP(=O)(CCC=C(C)C)N[C@H](C(=O)OC)C(C)C)C(C)C
Stability [1]: 85% | Stability [2]: 99%

CCOC(=O)CNP(=O)(CCC=C(C)C)NCC(=O)OCC
Stability [1]: 86% | Stability [2]: 82%

CCOC(=O)CNP(=O)(CC/C=C(\C)CO)Oc1ccccc1 (racemic)
Stability [1]: 86% | IC50 [3]: > 100000 nM | EC50 [4]: 51 nM | EC50 [5]: 1500 nM | EC50 [6]: 230 nM

CCOC(=O)CNP(=O)(CC/C=C(\C)CO)NCC(=O)OCC
Stability [1]: 57% | IC50 [3]: > 100000 nM | EC50 [4]: 1600 nM | EC50 [7]: 43 nM | EC50 [5]: 23000 nM | Stability [2]: 82% | EC50 [6]: 7200 nM

C/C(=C\CCP(=O)(OCOC(=O)C(C)(C)C)OCOC(=O)C(C)(C)C)CO
Stability [1]: 0% | IC50 [3]: > 100000 nM | EC50 [4]: 24 nM | EC50 [5]: 43 nM | EC50 [6]: 30 nM

CC(C)=CCCP(=O)(N[C@@H](C)C(=O)OC(C)C)N[C@@H](C)C(=O)OC(C)C
Stability [1]: 79% | Stability [2]: 90%

CCOC(=O)[C@H](C)NP(=O)(CCC=C(C)C)N[C@@H](C)C(=O)OCC
Stability [1]: 31% | Stability [2]: 70%

COC(=O)[C@@H](NP(=O)(CC/C=C(\C)CO)N[C@H](C(=O)OC)C(C)C)C(C)C
Stability [1]: 74% | IC50 [3]: 10000 nM | EC50 [4]: 1900 nM | EC50 [7]: 30 nM | EC50 [5]: 14000 nM | Stability [2]: 86% | EC50 [6]: 5700 nM
